Measurements from ChEMBL document CHEMBL3621108, “Discovery, Development, and SAR of Aminothiazoles as LIMK Inhibitors with Cellular Anti-Invasive Properties” (J Med Chem, 2015).

How the values were obtained:
LIM domain kinase 1 [1] = target: T1, LIM domain kinase 1 (Homo sapiens, UniProt P53667); test: Inhibition of recombinant N-terminal 6His-tagged LIMK1 (unknown origin) expressed in Sf21 cells by HTRF assay using cofilin as a substrate
Target sequence in this assay (P53667 whole entry, the tested form may be a part): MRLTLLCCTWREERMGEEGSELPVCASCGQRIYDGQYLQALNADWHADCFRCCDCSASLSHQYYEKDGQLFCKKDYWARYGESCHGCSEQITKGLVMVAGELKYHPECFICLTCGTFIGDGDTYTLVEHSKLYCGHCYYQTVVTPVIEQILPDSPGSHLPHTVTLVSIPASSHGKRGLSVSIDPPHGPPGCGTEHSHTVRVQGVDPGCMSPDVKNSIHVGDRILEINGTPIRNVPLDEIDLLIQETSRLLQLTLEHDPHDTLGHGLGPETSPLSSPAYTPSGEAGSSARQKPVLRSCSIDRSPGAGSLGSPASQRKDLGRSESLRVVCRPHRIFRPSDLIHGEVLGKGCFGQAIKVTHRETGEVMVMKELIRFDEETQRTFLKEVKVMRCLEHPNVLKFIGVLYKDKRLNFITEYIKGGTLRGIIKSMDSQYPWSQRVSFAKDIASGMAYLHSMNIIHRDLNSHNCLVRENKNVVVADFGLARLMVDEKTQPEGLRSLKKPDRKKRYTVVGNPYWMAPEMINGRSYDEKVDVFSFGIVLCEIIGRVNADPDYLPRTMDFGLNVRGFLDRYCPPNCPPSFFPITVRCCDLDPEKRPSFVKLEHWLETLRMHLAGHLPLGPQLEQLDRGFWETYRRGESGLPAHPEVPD

[2] = Cytotoxicity against human MDA-MB-231 cells assessed as viable cells at 10 uM; format: cell-based; conditions: read-out: Activity
How it was run: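 MTT viability assay; cells exposed to 10 µM inhibitor, read-out as % viable cells.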

MDA-MB-231 = test: Antiinvasion activity in human MDA-MB-231-luc cells at 3 uM by matrigel inverse invasion assay; format: functional
How it was run: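 MDA MB-231-luc cells plated on underside of transwell filter; invasion into matrigel plug (inverse format) scored by confocal microscopy of plug sections. Inhibition = proportion of cells invading beyond 60 µm versus under 60 µm, relative to control; compound at 3 µM.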

LIM domain kinase 1 [3] = target: T1, LIM domain kinase 1; test: Inhibition of LIMK1 in human ZR75-1 cells assessed as inhibition of cofilin phosphorylation after 5 hrs; format: cell-based, ZR-75-1
How it was run: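 p-Cofilin biomarker assay in ZR-75-1 cells, imaged and quantified on a Cellomics array scan instrument.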
Target sequence in this assay (P53667 whole entry, the tested form may be a part): as above

[4] = target: Serine/threonine-protein kinase 16 (Homo sapiens) (UniProt O75716); conditions: 10 uM
Chain of Serine/threonine-protein kinase 16 (Homo sapiens) (O75716 whole entry, the tested form may be a part): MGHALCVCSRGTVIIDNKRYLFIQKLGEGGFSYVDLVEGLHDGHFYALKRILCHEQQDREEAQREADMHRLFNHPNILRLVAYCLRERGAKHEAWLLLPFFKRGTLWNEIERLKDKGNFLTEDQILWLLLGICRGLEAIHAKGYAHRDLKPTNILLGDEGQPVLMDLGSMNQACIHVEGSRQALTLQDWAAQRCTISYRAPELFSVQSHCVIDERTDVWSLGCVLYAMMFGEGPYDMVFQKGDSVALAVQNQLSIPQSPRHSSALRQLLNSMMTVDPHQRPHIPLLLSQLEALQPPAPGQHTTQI

LIM domain kinase 1 [5] = target: T1, LIM domain kinase 1; conditions: 10 uM
Target sequence in this assay (P53667 whole entry, looked up, the tested form may be a part): as the sequence (P53667 whole entry, the tested form may be a part) above

[6] = target: 5'-AMP-activated protein kinase catalytic subunit alpha-2 (Homo sapiens) (UniProt P54646); conditions: 10 uM
Chain of 5'-AMP-activated protein kinase catalytic subunit alpha-2 (Homo sapiens) (P54646 whole entry, looked up, the tested form may be a part): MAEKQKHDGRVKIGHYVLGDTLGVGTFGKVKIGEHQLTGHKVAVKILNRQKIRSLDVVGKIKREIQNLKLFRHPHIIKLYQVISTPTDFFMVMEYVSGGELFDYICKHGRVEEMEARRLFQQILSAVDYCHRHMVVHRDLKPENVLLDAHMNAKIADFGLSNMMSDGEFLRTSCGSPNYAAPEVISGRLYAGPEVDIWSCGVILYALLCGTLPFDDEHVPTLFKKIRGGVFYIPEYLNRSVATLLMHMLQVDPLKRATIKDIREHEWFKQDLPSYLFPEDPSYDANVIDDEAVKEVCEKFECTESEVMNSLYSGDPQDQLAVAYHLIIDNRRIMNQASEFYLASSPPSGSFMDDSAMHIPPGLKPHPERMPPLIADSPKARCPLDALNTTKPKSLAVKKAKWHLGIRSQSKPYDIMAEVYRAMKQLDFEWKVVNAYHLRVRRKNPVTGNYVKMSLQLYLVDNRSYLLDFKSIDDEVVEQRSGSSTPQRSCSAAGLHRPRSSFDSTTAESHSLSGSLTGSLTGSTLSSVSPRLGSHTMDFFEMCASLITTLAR

LIM domain kinase 2 [7] = target: T2, LIM domain kinase 2 (Homo sapiens, UniProt P53671); conditions: 10 uM
Target sequence in this assay (P53671 whole entry, looked up, the tested form may be a part): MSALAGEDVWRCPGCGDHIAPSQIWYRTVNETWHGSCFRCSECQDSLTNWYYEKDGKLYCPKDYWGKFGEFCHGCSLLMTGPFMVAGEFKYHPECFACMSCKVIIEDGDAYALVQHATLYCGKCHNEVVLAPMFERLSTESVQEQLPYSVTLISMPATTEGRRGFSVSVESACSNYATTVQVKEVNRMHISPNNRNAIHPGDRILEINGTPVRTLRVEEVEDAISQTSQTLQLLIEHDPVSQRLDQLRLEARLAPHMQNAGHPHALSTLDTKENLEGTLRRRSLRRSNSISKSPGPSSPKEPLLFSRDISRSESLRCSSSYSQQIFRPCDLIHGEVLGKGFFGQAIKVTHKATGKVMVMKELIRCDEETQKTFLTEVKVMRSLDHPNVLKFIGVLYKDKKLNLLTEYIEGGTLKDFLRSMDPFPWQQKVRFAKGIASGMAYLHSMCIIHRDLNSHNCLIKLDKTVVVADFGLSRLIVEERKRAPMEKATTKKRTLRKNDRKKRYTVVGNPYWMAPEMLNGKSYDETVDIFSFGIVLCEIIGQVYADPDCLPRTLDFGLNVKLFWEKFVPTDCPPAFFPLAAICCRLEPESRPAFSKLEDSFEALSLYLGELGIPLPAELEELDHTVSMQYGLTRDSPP

[8] = target: T3, Mitogen-activated protein kinase 15 (Homo sapiens) (UniProt Q8TD08); conditions: 10 uM
T3 sequence (whole entry): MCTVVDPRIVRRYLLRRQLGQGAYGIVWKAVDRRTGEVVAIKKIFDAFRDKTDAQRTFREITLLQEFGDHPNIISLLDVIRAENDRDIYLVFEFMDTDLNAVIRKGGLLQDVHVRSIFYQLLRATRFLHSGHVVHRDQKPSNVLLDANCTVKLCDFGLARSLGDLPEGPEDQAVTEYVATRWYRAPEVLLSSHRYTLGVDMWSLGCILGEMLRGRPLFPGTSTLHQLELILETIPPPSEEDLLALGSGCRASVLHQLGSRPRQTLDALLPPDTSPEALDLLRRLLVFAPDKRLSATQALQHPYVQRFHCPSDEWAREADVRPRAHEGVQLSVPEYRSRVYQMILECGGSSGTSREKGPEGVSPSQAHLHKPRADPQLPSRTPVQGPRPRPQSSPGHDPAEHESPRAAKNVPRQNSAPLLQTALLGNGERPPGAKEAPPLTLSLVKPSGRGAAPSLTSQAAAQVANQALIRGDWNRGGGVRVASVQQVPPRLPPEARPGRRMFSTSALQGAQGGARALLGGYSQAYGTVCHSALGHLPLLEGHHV

[9] = target: Serine/threonine-protein kinase PAK 3 (Homo sapiens) (UniProt O75914); conditions: 10 uM
Chain of Serine/threonine-protein kinase PAK 3 (Homo sapiens) (O75914 whole entry, looked up): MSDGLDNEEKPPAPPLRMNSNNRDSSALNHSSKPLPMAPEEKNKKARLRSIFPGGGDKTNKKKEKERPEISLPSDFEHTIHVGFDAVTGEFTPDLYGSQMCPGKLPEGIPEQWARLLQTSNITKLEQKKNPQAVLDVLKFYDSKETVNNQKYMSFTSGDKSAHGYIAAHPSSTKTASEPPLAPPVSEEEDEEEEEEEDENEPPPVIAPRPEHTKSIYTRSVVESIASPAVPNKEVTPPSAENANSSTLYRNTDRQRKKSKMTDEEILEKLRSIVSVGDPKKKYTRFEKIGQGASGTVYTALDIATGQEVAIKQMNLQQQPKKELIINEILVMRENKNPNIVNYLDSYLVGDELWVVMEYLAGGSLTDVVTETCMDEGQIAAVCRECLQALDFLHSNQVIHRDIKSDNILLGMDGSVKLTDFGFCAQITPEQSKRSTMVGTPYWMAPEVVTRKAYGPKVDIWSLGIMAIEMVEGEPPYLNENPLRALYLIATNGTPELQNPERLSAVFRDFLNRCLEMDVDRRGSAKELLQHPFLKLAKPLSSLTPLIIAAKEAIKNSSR

[10] = target: T4, Serine/threonine-protein kinase MAK (Homo sapiens) (UniProt P20794); conditions: 10 uM
T4 sequence (whole entry): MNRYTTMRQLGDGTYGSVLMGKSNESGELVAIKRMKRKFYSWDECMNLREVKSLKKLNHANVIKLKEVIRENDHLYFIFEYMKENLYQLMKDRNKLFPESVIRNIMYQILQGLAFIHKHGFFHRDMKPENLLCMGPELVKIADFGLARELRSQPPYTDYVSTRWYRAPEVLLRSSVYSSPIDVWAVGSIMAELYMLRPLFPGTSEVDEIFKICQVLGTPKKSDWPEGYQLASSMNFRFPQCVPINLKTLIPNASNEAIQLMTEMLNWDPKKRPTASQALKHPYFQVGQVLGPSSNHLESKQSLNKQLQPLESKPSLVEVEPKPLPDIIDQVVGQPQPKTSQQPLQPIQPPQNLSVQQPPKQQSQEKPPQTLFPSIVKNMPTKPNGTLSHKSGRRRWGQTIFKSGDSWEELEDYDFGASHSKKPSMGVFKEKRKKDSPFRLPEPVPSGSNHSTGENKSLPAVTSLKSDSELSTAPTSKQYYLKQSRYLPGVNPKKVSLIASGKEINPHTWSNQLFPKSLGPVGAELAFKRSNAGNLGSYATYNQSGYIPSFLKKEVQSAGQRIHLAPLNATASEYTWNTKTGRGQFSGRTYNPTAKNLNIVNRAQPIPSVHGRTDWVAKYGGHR

Liver microsome = test: Metabolic stability in human liver microsome assessed per gram of tissue; format: ADME; conditions: microsomes
[11] = target: Cyclin-dependent kinase 7 (Homo sapiens) (UniProt P50613); conditions: 10 uM
Chain of Cyclin-dependent kinase 7 (Homo sapiens) (P50613 whole entry): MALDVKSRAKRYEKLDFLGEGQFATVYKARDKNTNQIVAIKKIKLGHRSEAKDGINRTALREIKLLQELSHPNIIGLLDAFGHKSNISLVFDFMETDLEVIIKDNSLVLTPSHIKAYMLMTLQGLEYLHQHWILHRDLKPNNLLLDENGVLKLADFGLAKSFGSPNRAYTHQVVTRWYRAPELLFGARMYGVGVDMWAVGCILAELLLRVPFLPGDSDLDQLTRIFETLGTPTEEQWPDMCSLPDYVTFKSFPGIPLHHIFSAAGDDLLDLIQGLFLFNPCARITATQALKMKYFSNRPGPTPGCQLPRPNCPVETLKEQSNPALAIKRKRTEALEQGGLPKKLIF

[12] = target: T5, Phosphatidylinositol 5-phosphate 4-kinase type-2 gamma (Homo sapiens) (UniProt Q8TBX8); conditions: 10 uM
T5 sequence (whole entry): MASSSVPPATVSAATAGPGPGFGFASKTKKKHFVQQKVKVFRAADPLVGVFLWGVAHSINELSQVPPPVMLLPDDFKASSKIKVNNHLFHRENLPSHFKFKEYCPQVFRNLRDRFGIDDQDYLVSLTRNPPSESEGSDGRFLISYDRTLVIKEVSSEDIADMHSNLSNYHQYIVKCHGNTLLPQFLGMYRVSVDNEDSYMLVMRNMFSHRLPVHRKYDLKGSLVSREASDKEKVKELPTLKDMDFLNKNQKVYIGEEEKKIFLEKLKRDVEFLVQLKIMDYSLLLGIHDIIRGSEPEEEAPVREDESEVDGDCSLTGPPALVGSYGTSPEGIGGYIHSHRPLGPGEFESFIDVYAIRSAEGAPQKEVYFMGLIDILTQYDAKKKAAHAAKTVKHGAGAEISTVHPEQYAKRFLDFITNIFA

[13] = target: T6, Cyclin-dependent kinase-like 2 (Homo sapiens) (UniProt Q92772); conditions: 10 uM
T6 sequence (whole entry): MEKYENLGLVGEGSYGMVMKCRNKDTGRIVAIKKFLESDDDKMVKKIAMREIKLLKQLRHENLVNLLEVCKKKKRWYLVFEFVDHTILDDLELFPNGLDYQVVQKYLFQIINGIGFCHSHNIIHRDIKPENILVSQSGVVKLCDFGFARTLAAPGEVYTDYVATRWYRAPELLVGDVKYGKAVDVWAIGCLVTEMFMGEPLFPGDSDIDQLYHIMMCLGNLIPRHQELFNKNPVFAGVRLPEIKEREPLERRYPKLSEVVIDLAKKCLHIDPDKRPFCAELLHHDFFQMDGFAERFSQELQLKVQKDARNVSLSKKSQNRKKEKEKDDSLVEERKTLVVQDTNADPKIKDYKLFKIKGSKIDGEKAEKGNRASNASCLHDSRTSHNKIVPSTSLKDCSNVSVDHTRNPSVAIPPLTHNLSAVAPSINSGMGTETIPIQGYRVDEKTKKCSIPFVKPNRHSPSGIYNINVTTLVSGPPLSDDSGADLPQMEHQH

LIM domain kinase 2 [14] = target: T2, LIM domain kinase 2; test: Inhibition of human N-terminal GST-tagged LIMK2
How it was run: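 LIMK2 activity measured in a lanthabind-format assay.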
Target sequence in this assay (P53671 whole entry, the tested form may be a part): as the sequence (P53671 whole entry, looked up, the tested form may be a part) above

[15] = Metabolic stability in mouse liver microsome assessed per gram of tissue; format: ADME; conditions: microsomes
[16] = target: 5'-AMP-activated protein kinase catalytic subunit alpha-1 (Homo sapiens) (UniProt Q13131); conditions: 10 uM
Chain of 5'-AMP-activated protein kinase catalytic subunit alpha-1 (Homo sapiens) (Q13131 whole entry, looked up, the tested form may be a part): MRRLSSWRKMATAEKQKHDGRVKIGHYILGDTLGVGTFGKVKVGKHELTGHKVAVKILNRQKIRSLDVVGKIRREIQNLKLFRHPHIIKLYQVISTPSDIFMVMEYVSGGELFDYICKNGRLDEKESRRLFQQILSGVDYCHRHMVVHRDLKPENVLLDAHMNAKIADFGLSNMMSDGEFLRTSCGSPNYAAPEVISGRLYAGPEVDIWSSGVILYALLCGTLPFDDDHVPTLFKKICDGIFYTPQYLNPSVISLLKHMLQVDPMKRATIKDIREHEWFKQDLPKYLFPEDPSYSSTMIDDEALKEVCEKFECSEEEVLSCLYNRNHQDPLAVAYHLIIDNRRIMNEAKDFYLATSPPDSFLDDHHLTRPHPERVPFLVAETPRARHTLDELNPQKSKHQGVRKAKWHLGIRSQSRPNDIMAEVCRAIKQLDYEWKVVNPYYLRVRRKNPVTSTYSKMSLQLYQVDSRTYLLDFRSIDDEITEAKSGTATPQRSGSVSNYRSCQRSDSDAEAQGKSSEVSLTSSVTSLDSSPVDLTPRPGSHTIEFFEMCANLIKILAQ

[17] = target: T7, Discoidin domain-containing receptor 2 (Homo sapiens) (UniProt Q16832); conditions: 10 uM
T7 sequence (whole entry): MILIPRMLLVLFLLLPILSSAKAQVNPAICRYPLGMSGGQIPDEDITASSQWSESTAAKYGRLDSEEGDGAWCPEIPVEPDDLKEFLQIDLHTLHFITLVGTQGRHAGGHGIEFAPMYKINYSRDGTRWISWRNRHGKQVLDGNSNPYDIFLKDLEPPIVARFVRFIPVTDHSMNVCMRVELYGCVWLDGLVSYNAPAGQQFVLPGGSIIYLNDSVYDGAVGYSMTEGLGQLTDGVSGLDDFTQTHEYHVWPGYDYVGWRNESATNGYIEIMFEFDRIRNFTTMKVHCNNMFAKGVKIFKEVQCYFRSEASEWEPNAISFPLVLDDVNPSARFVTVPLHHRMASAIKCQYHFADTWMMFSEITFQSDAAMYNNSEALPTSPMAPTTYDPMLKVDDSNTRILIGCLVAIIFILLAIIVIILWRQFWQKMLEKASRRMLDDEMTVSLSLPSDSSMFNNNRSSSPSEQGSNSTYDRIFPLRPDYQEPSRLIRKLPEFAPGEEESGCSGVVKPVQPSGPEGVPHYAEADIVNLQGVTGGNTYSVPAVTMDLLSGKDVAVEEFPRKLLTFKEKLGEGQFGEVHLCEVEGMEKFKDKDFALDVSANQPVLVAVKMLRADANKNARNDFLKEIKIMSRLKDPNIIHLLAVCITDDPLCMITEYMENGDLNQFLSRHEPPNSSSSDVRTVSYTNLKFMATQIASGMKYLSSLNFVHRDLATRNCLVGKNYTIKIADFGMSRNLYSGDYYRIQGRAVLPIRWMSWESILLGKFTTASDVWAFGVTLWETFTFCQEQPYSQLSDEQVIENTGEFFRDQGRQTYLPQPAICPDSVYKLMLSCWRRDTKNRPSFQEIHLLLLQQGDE

[18] = target: Cyclin-dependent kinase 2 (Homo sapiens) (UniProt P24941); conditions: 10 uM
[19] = target: Cyclin-dependent kinase 18 (Homo sapiens) (UniProt Q07002); conditions: 10 uM
Chain of Cyclin-dependent kinase 18 (Homo sapiens) (Q07002 whole entry): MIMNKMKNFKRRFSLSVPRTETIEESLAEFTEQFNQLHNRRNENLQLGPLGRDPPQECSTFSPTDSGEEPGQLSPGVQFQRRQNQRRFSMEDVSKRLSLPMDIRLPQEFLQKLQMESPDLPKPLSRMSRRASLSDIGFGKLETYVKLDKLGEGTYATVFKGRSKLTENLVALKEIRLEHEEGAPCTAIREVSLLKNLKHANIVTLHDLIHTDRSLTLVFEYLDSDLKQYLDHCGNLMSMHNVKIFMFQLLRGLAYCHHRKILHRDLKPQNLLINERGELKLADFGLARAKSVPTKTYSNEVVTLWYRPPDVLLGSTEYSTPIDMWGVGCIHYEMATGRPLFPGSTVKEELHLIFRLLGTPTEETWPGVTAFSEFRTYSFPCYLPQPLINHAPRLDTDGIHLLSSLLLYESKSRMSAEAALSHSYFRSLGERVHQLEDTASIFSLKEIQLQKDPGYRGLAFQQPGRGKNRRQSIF

Structure (SMILES) | IC50 (LIM domain kinase 1 [1]) [nM] | IC50 (LIM domain kinase 1 [3]) [nM] | further results
CCCN(C)c1ncc(-c2ccncc2-c2ccccc2Cl)s1 | 3100 | – | –
CCCNc1ncc(-c2ncccc2-c2ccccc2Cl)s1 | ≥ 30000 | – | –
CC(C)CNc1ncc(-c2ccncc2-c2ccccc2Cl)s1 | 5 | 1500 | viability at 10 µM [2]: 88%; inhibition at 3 µM (MDA-MB-231): 34%
CCCNc1ncc(-c2ccncc2-c2ccccc2C)s1 | 82 | 11500 | –
CCCNc1ncc(-c2ccncc2)s1 | 19000 | – | –
Clc1ccccc1-c1cnccc1-c1cnc(Nc2ccccc2)s1 | 3 | 600 | –
CC(C)C(=O)Nc1ncc(-c2ccncc2-c2ccccc2Cl)s1 | 3 | 800 | –
CCCNc1ncc(-c2ccncc2-c2ccccc2C(C)C)s1 | 3300 | – | –
COc1ccc(-c2cnccc2-c2cnc(NC(=O)C(C)C)s2)c(C(F)(F)F)c1 | – | 2000 | inhibition [4]: > 90%; inhibition (LIM domain kinase 1 [5]): > 90%; viability at 10 µM [2]: 106%; inhibition at 3 µM (MDA-MB-231): 52%; inhibition [6]: > 90%; inhibition (LIM domain kinase 2 [7]): > 90%; inhibition [8]: > 90%; inhibition [9]: > 90%; inhibition [10]: > 90%; Stability (Liver microsome): 3.7 mL/min; inhibition [11]: > 90%; inhibition [12]: > 90%; inhibition [13]: > 90%; IC50 (LIM domain kinase 2 [14]): 48 nM; Stability [15]: 5.2 mL/min; inhibition [16]: > 90%; inhibition [17]: > 90%; inhibition [18]: > 90%; inhibition [19]: > 90%
Nc1ncc(-c2ccncc2-c2ccccc2Cl)s1 | 270 | > 30000 | –
C[C@@H](Nc1ncc(-c2ccncc2-c2ccccc2Cl)s1)c1ccccc1 | 4 | 2100 | –
CCCNc1ncc(-c2ccncc2-c2cccc(Cl)c2)s1 | 500 | – | –
CCCNc1ncc(-c2ccncc2-c2ccccc2)s1 | 850 | – | –
C[C@H](Nc1ncc(-c2ccncc2-c2ccccc2Cl)s1)c1ccccc1 | 40 | 9200 | –
CCCNc1ncc(-c2ccncc2-c2ccc(OC)cc2C(F)(F)F)s1 | 13 | 2500 | –
CCNc1ncc(-c2ccncc2-c2ccccc2Cl)s1 | 120 | 14000 | –
Cc1ccc(-c2cnccc2-c2cnc(NC(=O)C(C)C)s2)c(Cl)c1 | 1 | – | viability at 10 µM [2]: 131%; inhibition at 3 µM (MDA-MB-231): 48%; Stability (Liver microsome): 8.3 mL/min; IC50 (LIM domain kinase 2 [14]): 3 nM; Stability [15]: 19.4 mL/min
C=CCNc1nc(N)c(C(=O)c2ccc3c(c2)OCO3)s1 | 4000 | – | –
CCCNc1ncc(-c2ccncc2-c2ccc(Cl)cc2)s1 | 620 | – | –
CCCNc1ncc(-c2cccnc2-c2ccccc2Cl)s1 | 327 | – | –
CCCNc1ncc(-c2cnccc2-c2ccccc2Cl)s1 | 574 | – | –
CCCNc1ncc(-c2ccncc2-c2ccccc2C(F)(F)F)s1 | 37 | 2200 | –
CCCNc1ncc(-c2ccncc2-c2ccccc2Cl)s1 | 15 | 3800 | –
CC(=O)Nc1ncc(-c2ccncc2-c2ccccc2Cl)s1 | 20 | 1400 | –
